An excerpt weighted towards active compounds, which were near 1.8% of everything screened.
STEP inh: STEP phosphatase inhibitors, primary screen, biochemical, fluorescence intensity, uHTS. Tyrosine-protein phosphatase non-receptor type 5 (Homo sapiens), P54829. recombinant STEP, OMFP fluorogenic substrate. inhibition, % at 20 µM. 360,000 compounds, 0.25% hits. AID 588621, 2011;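 active means inhibition at 20 µM, scaled per plate between control wells, above about 37%, limit read from the data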
Target sequence (P54829 whole entry, looked up): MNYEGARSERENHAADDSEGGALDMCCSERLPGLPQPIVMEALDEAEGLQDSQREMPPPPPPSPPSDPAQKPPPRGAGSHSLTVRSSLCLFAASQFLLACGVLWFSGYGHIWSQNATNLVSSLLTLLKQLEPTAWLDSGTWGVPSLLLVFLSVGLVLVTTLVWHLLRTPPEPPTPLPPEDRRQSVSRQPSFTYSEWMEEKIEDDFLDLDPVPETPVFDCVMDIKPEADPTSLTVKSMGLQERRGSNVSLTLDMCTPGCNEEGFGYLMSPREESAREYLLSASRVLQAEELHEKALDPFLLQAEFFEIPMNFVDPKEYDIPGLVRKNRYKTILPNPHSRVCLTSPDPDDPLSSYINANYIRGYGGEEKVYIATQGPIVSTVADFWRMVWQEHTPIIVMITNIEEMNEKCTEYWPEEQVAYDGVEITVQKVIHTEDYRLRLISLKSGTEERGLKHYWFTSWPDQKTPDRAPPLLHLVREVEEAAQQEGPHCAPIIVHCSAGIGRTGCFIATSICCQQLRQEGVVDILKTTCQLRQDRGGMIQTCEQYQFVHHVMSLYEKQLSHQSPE
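Material: STEP (striatal-enriched tyrosine phosphatase) enzyme, cell-free | Medium: 50 mM Bis-Tris pH 6.0 with 2.5 mM DTT and 0.005% Tween 20 | Read-out: Percent inhibition scaled to no-enzyme and uninhibited-enzyme controls, plate-pattern corrected | Signal: Fluorescence read at 480 nm ex / 540 nm em | Times: 20 min reaction, room temperature, in the dark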
Scp1 inh: Scp-1 phosphatase inhibitors, primary screen, biochemical, colorimetric, uHTS | Carboxy-terminal domain RNA polymerase II polypeptide A small phosphatase 1 (Homo … | 340,000 compounds, 0.88% hits | AID 493091, 2011 | Recombinant Scp1, phosphopeptide, malachite green phosphate absorbance | inhibition, % at 20 µM;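 active means inhibition above about 50% at 20 µM, limit read from the data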
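Material – SCP-1 phosphatase catalytic domain, residues 76-261 · Buffer or medium – Acidic Tris acetate buffer with magnesium and detergent · Also added – Phospho 17-mer peptide substrate · Compound – single 20 µM dose, 1% DMSO · Times – 45 min room-temperature reaction, 5 min colour, 30 min stabiliser · Technique – Phosphate-binding colour reagent, absorbance read at 630 nm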
HKDC1 inhibitor: HKDC1 hexokinase inhibitors, primary screen, biochemical, fluorescence, uHTS; 340,000 compounds, 0.16% hits; recombinant HKDC1, G6PDH/diaphorase resazurin coupled fluorescence; AID 493160, 2011; inhibition, % at 20 µM;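 active means inhibition above about 35% when tested at 20 µM, limit read from the data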
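Test system: recombinant HKDC1 (HK5) hexokinase enzyme, produced in-house / Doses: 20 µM test compound, 1% DMSO / Timing: 90 min, room temperature / Detection: G6PDH/diaphorase-coupled fluorescence, 1 mM NADP, 100 µM resazurin, 525/613 nm / Control set: DMSO wells with and without enzyme mix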
SUMO1 PPI mod: modulators of SUMO1 protein-protein interactions, primary screen, biochemical, uHTS. AID 602429, 2012. inhibition, % at 20 µM. Small ubiquitin-related modifier 1 (Homo sapiens), P63165. SUMO1 binding to a labelled peptide, TR-FRET, 1 h. 360,000 compounds, 0.33% hits; in the data active means inhibition above about 37%
LMPTP inh: LMPTP phosphatase inhibitors, primary screen, biochemical, fluorescence intensity, uHTS | Low molecular weight phosphotyrosine protein phosphatase (Homo sapiens), P24666 | inhibition, % at 20 µM | recombinant LMPTP-A, OMFP fluorogenic substrate | AID 651560, 2012 | 360,000 compounds, 0.22% hits;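 active means compounds that cut the enzyme signal by at least half of the control window in the single-dose screen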
Target sequence (P24666 whole entry, looked up): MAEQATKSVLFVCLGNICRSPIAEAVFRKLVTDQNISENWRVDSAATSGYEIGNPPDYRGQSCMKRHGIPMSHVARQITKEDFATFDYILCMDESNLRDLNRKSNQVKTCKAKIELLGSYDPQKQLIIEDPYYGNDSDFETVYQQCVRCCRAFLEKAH
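Test system – LMPTP-A enzyme · Amount – LMPTP-A at 0.625 nM final in the reaction · Buffer or medium – Bis-Tris pH 6.0, DTT, detergent · Reagent – OMFP 400 µM · Doses – single 20 µM dose · Schedule – reaction 50 min, room temperature, dark · Detection – fluorescence intensity of OMFP turnover product · Evaluation – percent inhibition versus substrate-only and uninhibited controls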
DNMT1 inh: human DNMT1 methyltransferase inhibitors, primary screen, biochemical, molecular beacon, fluorescence, HinP1I cleavage, uHTS; AID 588458, 2011; inhibition (reported as % activation of signal), % at 10 µM; 360,000 compounds, 0.83% hits; DNA (cytosine-5)-methyltransferase 1 (Homo sapiens), P26358; in the data active means inhibition above about 50%
Scp-1 conf: Scp-1 phosphatase inhibitors, retest, confirmation, biochemical, colorimetric, single concentration | recombinant SCP-1 catalytic domain, phosphate release, malachite green absorbance | shares compounds with Scp1 inh | inhibition, % at 20 µM | 2,500 compounds, 61% hits
MG interference: colorimetric readout interference by compounds, confirmation, artefact control for Scp-1 inhibitor project, biochemical, single concentration; shares compounds with Scp1 inh; apparent inhibition (interference), % at 20 µM; Colorimetric interference counterscreen, malachite green absorbance 630 nm; 2,500 tested, under 10 active;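 further: compounds added after enzyme reaction finished so only phosphate colour detection is probed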
Scp1 DSF: Scp-1 binding by thermal shift, confirmation, orthogonal assay for Scp-1 inhibitor project, biophysical, differential scanning fluorimetry; shares compounds with Scp1 inh; Recombinant SCP1, Sypro Orange thermal shift Tm; AID 540329, 2011; thermal shift relative to vanadate control, % at 40 µM; 1,500 compounds, 25% hits;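 active means substances whose mean melting-temperature shift, as a percentage of the reference inhibitor's shift, reaches about 5.3%, limit read from the data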
A number is an active result; 0 = inactive; - = no result given.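 How the source made its calls, unless noted: active means inhibition of at least 30% at 20 µM; inactive means the rest.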

SMILES	STEP inh	Scp1 inh	HKDC1 inhibitor	SUMO1 PPI mod	LMPTP inh	DNMT1 inh	Scp-1 conf	MG interference	others
O=C(COC(=O)/C=C/c1ccco1)Nc1ccc(F)cc1Cl	0	50.3	0	0	0	0	36.3	0	Scp1 DSF=0
Cc1noc(C)c1S(=O)(=O)N(C)C[C@H]1Oc2ccc(NS(=O)(=O)c3cn(C)cn3)cc2C(=O)N([C@H](C)CO)C[C@@H]1C	0	53	0	0	0	0	0	0
O=C(CCNC(=O)c1ccccc1Cl)Nc1ccc(S(=O)(=O)N2CCOCC2)cc1	0	-	-	0	0	0	-	-
CCCCOC(=O)c1cc(-c2ccc(/C=N/n3cnnc3)o2)ccc1Cl	0	91.2	0	0	0	0	0	0
O=C1C(=O)N(CCO)C(c2ccccc2)/C1=C(\O)c1ccccc1 (centres undefined)	0	57	0	0	0	0	0	0
CC(C)C(NC(=O)OCc1ccccc1)C(=O)OCC(=O)NCc1ccco1 (centres undefined)	0	0	0	0	0	0	-	-
O=C(O)/C(=C\c1cccc([N+](=O)[O-])c1)c1ccc(S(=O)(=O)N2CCCCC2)s1	0	52	0	0	0	0	73	0	Scp1 DSF=20
CCC(C)c1ccccc1NC(=O)c1cccc(-n2cnnn2)c1 (centres undefined)	0	73	0	0	0	0	0	0
C/C=C/C=C/C(=O)N1CC2(CC(c3cccc(NC(=O)/C=C/C)c3)=NO2)C[C@@H]1C(N)=O (some centres undefined)	0	56.0	0	0	0	0	0	0
Cc1cccc(NC(=O)C2CCCN2S(=O)(=O)c2ccc3c(c2)n(C)c(=O)c(=O)n3C)c1 (centres undefined)	0	0	0	0	0	0	0	0
COC(=O)c1cc(O)cc(OC)c1C(=O)c1c(O)cc(C)cc1O	0	58	0	0	0	0	31	0	Scp1 DSF=0
COc1ccc(OC)c2nc3c(C(=O)NCCN(C)C)cccc3nc12	0	0	0	0	0	0	-	-
COc1ccc(-c2nc3c(c(=O)c4ccccc4n3C)c(=O)n2Cc2ccccc2)cc1	0	0	0	0	0	0	-	-
Cc1cccc(OCC(=O)NCC(=O)N=Nc2c(O)[nH]c3ccc([N+](=O)[O-])cc23)c1	0	59.0	0	0	0	0	0	0
O=C(O)c1ccc2c(=O)n3c(nc2c1)/C(=C/c1ccc(Cl)c(Cl)c1)CC3	0	55	0	0	0	0	0	0
O=C(O)COc1ccc(Br)cc1/C=N/O	0	60	0	0	0	0	52	0	Scp1 DSF=0
O=C1N=c2ccccc2=C1c1sc(NS(=O)(=O)Cc2ccccc2)nc1O	0	92.8	0	0	0	0	83.7	0	Scp1 DSF=31.1
Cc1onc(-c2ccccc2)c1C(=O)NC(=S)NNC(=O)c1ccc(O)cc1O	0	0	0	0	0	0	-	-
Cc1ccc(NC(=O)CSc2nc(-c3ccco3)nc3cc(=O)[nH]n23)c(Cl)c1	0	70.8	0	0	0	0	48.1	0	Scp1 DSF=0
O=C(COc1ccccc1[N+](=O)[O-])Nc1cccc(S(=O)(=O)NC2=NCCCCC2)c1	0	62.0	0	0	0	0	73.6	0	Scp1 DSF=0
O=C(O)CNC(=O)CC1S/C(=N/N=C2/NC(=O)CS2)NC1=O (centres undefined)	0	71.6	0	0	0	0	68.6	0	Scp1 DSF=0
Cc1c(C(=O)O)sc2nc(/C=C/c3ccccc3OC(F)F)[nH]c(=O)c12	0	0	0	0	0	0	-	-
CCn1cc(S(=O)(=O)c2ccc(C)cc2)c(=O)c2cc(F)c(N3CCN(C)CC3)cc21	0	61	0	0	0	0	0	0
COCCCn1nnnc1SCC(=O)Nc1nc(C)c(C)s1	0	52.3	0	0	0	0	0	0
COc1ccc(Cc2nnc(SCC(=O)NC3(C#N)CCCCC3)n2N)cc1	0	0	0	0	0	0	-	-
SMILES	STEP inh	Scp1 inh	HKDC1 inhibitor	SUMO1 PPI mod	LMPTP inh	DNMT1 inh	Scp-1 conf	MG interference	others
CC(=O)NCCNc1nc(NCC2CC2)nc2cc(-c3ccccc3)sc12	0	-	-	0	0	0	-	-
CCn1c(=O)cc(OCC(=O)NCc2ccc(C)o2)c2ccccc21	0	0	0	0	0	0	-	-
Cc1nc(C)c(-c2csc(Nc3ccc(Cl)cn3)n2)s1	0	-	-	0	0	0	-	-
Nc1ccc(-c2ccc(N)c(C(=O)O)c2)cc1C(=O)O	0	55	0	0	0	0	0	0
Cc1ccc(CNC(=O)CN(C)S(=O)(=O)c2ccc3c(c2)n(C)c(=O)c(=O)n3C)cc1	0	0	0	0	0	0	0	0
O=C1Nc2ccccc2C(=O)N(c2ccc3c(c2)OCCO3)C1C(=O)NC1CC1 (centres undefined)	-	-	-	0	0	-	-	-
Cc1ccc(NC(=O)CSc2ccccc2NC(=O)c2ccccc2Cl)cc1Cl	0	90	0	0	0	0	63	0	Scp1 DSF=0
O=C(NCCc1ccccc1)C1CC(=O)N(CCc2ccccc2)C1 (centres undefined)	0	0	0	0	0	0	0	0
COc1ccc(N=C2S/C(=C\c3ccc(N4CCOCC4)o3)C(=O)N2CCc2c[nH]c3ccccc23)cc1	0	-	-	0	0	0	-	-
O=C(O)C1CCN(S(=O)(=O)c2ccc3c(c2)OCCCO3)CC1	0	0	0	0	0	0	-	-
O=C(N/N=C/C=C\c1ccco1)c1ccccn1	0	52	0	0	0	0	39	0	Scp1 DSF=0
COc1ccc(C(C(=O)Nc2ccc(F)cc2)N2CCN(CC(=O)N3CCCC3)CC2)cc1 (centres undefined)	-	-	-	0	0	-	-	-
Nc1cccc2c1C(=O)c1ccc(Cl)cc1C2=O	0	50	0	0	0	0	0	0
C[n+]1ccccc1Nc1cc([N+](=O)[O-])ccc1N	0	69	0	0	0	0	87	0	Scp1 DSF=0
CCOC(=O)N1CCN(C(=O)C[C@@H]2C[C@@]3(C(=O)OCC)CCC=C3N(Cc3cccc4ccccc34)C2=O)CC1	-	-	-	0	0	-	-	-
Cc1c(Cc2ccccc2)c(=O)oc2c(C)c(OCC(=O)Nc3ccc(C#N)cc3)ccc12	0	0	0	0	0	0	-	-

Source: PubChem
